How the values were obtained:
[1] = molecular target: T1, Prostaglandin G/H synthase 1 (Homo sapiens, UniProt P23219)
[2] = molecular target: T1, Prostaglandin G/H synthase 1; type: tissue-based, Blood
[3] = molecular target: T2, Prostaglandin G/H synthase 2 (Homo sapiens, UniProt P35354); type: cell-based, CHO
T2 sequence (P35354 whole entry): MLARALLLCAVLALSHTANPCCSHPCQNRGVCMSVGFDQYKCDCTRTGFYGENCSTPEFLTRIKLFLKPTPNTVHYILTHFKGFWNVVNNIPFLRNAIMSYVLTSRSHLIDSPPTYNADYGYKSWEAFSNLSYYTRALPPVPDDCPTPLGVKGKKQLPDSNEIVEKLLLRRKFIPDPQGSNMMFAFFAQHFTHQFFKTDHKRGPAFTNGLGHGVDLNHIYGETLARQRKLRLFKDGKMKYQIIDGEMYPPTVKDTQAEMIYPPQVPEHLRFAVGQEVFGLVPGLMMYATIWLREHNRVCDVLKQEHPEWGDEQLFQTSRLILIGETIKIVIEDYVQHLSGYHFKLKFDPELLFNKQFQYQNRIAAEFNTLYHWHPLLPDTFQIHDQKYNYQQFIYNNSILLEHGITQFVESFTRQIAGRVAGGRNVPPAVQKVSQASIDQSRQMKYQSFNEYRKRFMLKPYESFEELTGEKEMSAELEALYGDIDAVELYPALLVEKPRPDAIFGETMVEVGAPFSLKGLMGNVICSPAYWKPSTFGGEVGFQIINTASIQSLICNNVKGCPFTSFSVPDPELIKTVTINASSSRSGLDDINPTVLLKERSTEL

[4] = molecular target: T2, Prostaglandin G/H synthase 2; type: tissue-based, Blood
[5] = tested on: Rattus norvegicus; experiment: In vivo efficacy was evaluated using a carrageenan-induced rat paw edema model as ED50.; type: functional
In short: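 Male Sprague–Dawley rats (150–200 g) were fasted overnight and dosed po in vehicle (1% methocel or 5% Tween 80). After 1 h, baseline paw volume was measured by plethysmometry and 1% carrageenan in saline was injected subplantarly (500 µg/paw). Paw swelling was measured 3 h later and % inhibition calculated versus vehicle. ED50 used ≥4 dose points with 5 rats/group.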

[6] = tested on: Rattus norvegicus; experiment: Compound was tested for 10 days at 100 mg/kg/day in rats activity measured as Cr leakage; Clean; type: functional, organism-based
[7] = tested on: Rattus norvegicus; experiment: In vivo efficacy was evaluated using a LPS-induced rat pyresis model as ED50.
[8] = tested on: Rattus norvegicus; experiment: In vivo efficacy was evaluated using a carrageenan-induced rat hyperalgesia model as ED50.; type: functional
In short: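 Male Sprague–Dawley rats (90–110 g) received intraplantar carrageenan (4.5 mg/paw). Compound was given orally 2 h after carrageenan. One hour later, the vocalization response to compression of the injected paw was measured with an algesiometer. ID50 was derived from at least four dose points.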

[9] = tested on: Rattus norvegicus; experiment: In vivo efficacy was evaluated in adjuvant arthritis(21 day); type: functional; settings: 504 h, read-out: ID50 (the source's name)
In short: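 Arthritis was induced in female Lewis rats (7 weeks, 144–172 g) by intradermal left hind footpad injection of 0.5 mg Mycobacterium butyricum in light mineral oil; 10 rats/group. Secondary-paw volume, body weight and radiographs were recorded on days 0, 14 and 21. Analysis used two-factor repeated-measures ANOVA with Dunnett's test.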

T1 sequence (P23219 whole entry): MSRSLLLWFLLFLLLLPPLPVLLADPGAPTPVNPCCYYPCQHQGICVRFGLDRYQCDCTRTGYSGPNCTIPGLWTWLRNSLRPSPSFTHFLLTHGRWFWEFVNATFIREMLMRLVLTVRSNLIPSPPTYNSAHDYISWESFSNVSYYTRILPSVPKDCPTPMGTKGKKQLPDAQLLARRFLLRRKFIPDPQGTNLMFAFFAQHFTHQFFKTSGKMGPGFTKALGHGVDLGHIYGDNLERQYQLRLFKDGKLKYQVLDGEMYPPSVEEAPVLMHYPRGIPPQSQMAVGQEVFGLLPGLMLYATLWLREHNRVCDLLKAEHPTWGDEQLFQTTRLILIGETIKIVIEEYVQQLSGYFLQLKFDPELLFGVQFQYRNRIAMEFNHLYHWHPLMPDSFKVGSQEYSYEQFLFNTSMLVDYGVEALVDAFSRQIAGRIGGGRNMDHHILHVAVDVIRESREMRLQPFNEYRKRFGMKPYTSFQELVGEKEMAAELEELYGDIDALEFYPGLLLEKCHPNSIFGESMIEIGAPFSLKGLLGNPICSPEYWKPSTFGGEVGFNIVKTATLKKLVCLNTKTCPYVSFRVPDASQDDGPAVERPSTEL

SMILES	IC50 [1] [nM]	IC50 [2] [nM]	IC50 [3] [nM]	IC50 [4] [nM]	ED50 [5] [mg/kg]	Cr leakage [6]	ED50 [7] [mg/kg]	ED50 [8] [mg/kg]	ED50 [9] [mg/kg]
CS(=O)(=O)c1ccc(C2=C(c3ccc(F)c(F)c3)C(=O)CC2)cc1	1700	3200	14	210					
CS(=O)(=O)c1ccc(C2=C(c3ccccc3)C(=O)CC2)cc1	3100	4100	11		10				
CC(C)(C)C#CC1=C(c2ccc(S(C)(=O)=O)cc2)CCC1=O	> 100000		150	5200					
CS(=O)(=O)c1ccc(C2=C(c3cccc(F)c3)C(=O)CC2)cc1	6600		14	340	6.4				
CS(=O)(=O)c1ccc(C2=C(c3cc(F)cc(F)c3)C(=O)CC2)cc1		61000	15	620	2.6	Clean	0.8	3	4
CS(=O)(=O)c1ccc(C2=C(c3cc(Cl)c(Cl)c(Cl)c3)C(=O)CC2)cc1	2500		6	930					
CS(=O)(=O)c1ccc(C2=C(/C=C/c3ccc(F)cc3)C(=O)CC2)cc1		27000	175	500	> 10				
CS(=O)(=O)c1ccc(C2=C(Oc3cc(F)cc(F)c3)C(=O)CC2)cc1	2700	94000	17	1100	6.6				
CS(=O)(=O)c1ccc(C2=C(c3cccnc3)C(=O)CC2)cc1	34000	73000	170	640	1.7	Clean	0.7	0.7	0.6
Cc1ccncc1C1=C(c2ccc(S(C)(=O)=O)cc2)CCC1=O	5500	4100	440	450					
Cc1ccc(-c2cc(C(F)(F)F)nn2-c2ccc(S(N)(=O)=O)cc2)cc1 [CELECOXIB]					3.2				
COc1ccncc1C1=C(c2ccc(S(C)(=O)=O)cc2)CCC1=O	60		150	90					
CS(=O)(=O)c1ccc(C2=C(c3ccc(Cl)c(F)c3)C(=O)CC2)cc1	700	100	15	150					
CS(=O)(=O)c1ccc(C2=C(c3cc(Br)ccn3)C(=O)CC2)cc1	18000		630	470					
CS(=O)(=O)c1ccc(C2=C(c3ccc(F)c(Cl)c3)C(=O)CC2)cc1	300		9	90					
CS(=O)(=O)c1ccc(C2=C(c3ccccc3)C(=O)OC2)cc1 [ROFECOXIB]					1.7				
CS(=O)(=O)c1ccc(C2=C(c3ccc(F)cc3)C(=O)CC2)cc1	500	3700	19	80	3				
CS(=O)(=O)c1ccc(C2=C(c3cc(Cl)cc(Cl)c3)C(=O)CC2)cc1	9200	> 100000	14	280	> 10				
CS(=O)(=O)c1ccc(C2=C(C#Cc3ccccc3)C(=O)CC2)cc1			6	640					
CS(=O)(=O)c1ccc(C2=C(c3cc4ccccc4s3)C(=O)CC2)cc1	100		14	80					
CS(=O)(=O)c1ccc(C2=C(c3cncc(Cl)c3)C(=O)CC2)cc1	> 100000	> 100000			1.3				
CS(=O)(=O)c1ccc(C2=C(c3cc(Cl)ccn3)C(=O)CC2)cc1	27000	34000	190	520	2.5				
CS(=O)(=O)c1ccc(C2=C(c3ccccn3)C(=O)CC2)cc1	> 10000		1530	9800					
CS(=O)(=O)c1ccc(C2=C(c3cncc(Br)c3)C(=O)CC2)cc1	> 100000		300	1700					

Source: ChEMBL document CHEMBL1132626 (J Med Chem, 1999)
